The values that follow come from ChEMBL document CHEMBL3616442, “Unconventional Knoevenagel-type indoles: Synthesis and cell-based studies for the identification of pro-apoptotic agents” (Eur J Med Chem, 2015).

Some results are limits rather than exact numbers.

One test concerns MT4. Kind of test: Antiproliferative activity against human MT4 cells after 96 hrs by MTT assay. The format is functional, cell-based. To be noted: MT4, 96 h. The essentials:
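Exponentially growing MT-4 cells (CD4+ human T-cells carrying integrated HTLV-1 genome), seeded at 1×10^5 cells/mL in RPMI-1640 with 10% FCS and antibiotics. Serial dilutions of compound (DMSO stock 100 mM, diluted in medium), 37 °C, 5% CO₂, 96 h. Viability read by MTT. 50% inhibition versus untreated controls by linear regression. Mean ± SD of three independent determinations.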

A further test concerns MRC5. Kind of test: Cytotoxicity against human MRC5 cells after 96 hrs by MTT assay. The format is cell-based. To be noted: MRC5, 96 h. The procedure, abridged: (§1)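 ATCC cell lines, mycoplasma-free by Hoechst staining. Haematological lines in RPMI-1640, solid-tumour and normal fibroblast lines in their own media, all with 10% FCS and antibiotics, at 37 °C in 5% CO₂. Compounds added as serial dilutions from a 100 mM DMSO stock diluted in medium. Viability by MTT after 96 h at 37 °C. Mean ± SD of three independent determinations.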
A general note: Formazan colour is commonly taken as a measure of viable cells.

Test [1] is described as follows: Cytotoxicity against human CRL7065 cells after 96 hrs by MTT assay. To be noted: CRL-7065, 96 h. It is filed as cell-based. The essentials: as §1
A further test has as its system SK-MEL-28. Kind of test: Cytotoxicity against human SK-MEL-28 cells after 96 hrs by MTT assay. It is filed as functional, cell-based. To be noted: SK-MEL-28, 96 h. The procedure, abridged:
as §1

The test system of another test is WIL2-NS. Kind of test: Cytotoxicity against human WIL2-NS cells after 96 hrs by MTT assay. It is filed as functional, cell-based. The procedure, abridged:
as §1

A further test relates to CCRF-CEM. Kind of test: Cytotoxicity against human CCRF-CEM cells after 96 hrs by MTT assay. The format is functional, cell-based. The essentials:
as §1

In the next test the test system is DU-145. Briefly: Cytotoxicity against human DU145 cells after 96 hrs by MTT assay. The format is functional, cell-based. To be noted: DU-145, 96 h. The essentials: as §1
The subject of the next test is HepG2. Kind of test: Cytotoxicity against human HepG2 cells after 96 hrs by MTT assay. The format is functional, cell-based. To be noted: HepG2, 96 h. The essentials: as §1
Another test relates to CCRF-SB. Briefly: Cytotoxicity against human CCRF-SB cells after 96 hrs by MTT assay. The format is functional, cell-based. The essentials:
as §1

Test [2] in a line: Cytotoxicity against human SKMES1 cells after 96 hrs by MTT assay. It is filed as functional, cell-based. Conditions: SK-MES-1, 96 h. The procedure, abridged: as §1
A further test has as its system MCF7. Briefly: Cytotoxicity against human MCF7 cells after 96 hrs by MTT assay. The format is functional, cell-based. Conditions: MCF7, 96 h. The procedure, abridged: as §1

For `CS(=O)(=O)/C(C#N)=C/c1c[nH]c2ccccc12`, the EC50 with MT4 is more than 100 µM.

As for `COC(=O)/C(=C\c1c(-c2ccccc2)[nH]c2ccccc12)S(=O)(=O)c1ccccc1`, the EC50 in the test on MT4 is 1 µM.

As to `CCOC(=O)/C(=C\c1c(-c2ccccc2)[nH]c2ccccc12)C(C)=O`, the EC50 turned out to be 31 µM in the test with MRC5; 83 µM in [1]; 30 µM in the test with SK-MEL-28; 2.7 µM in the test with WIL2-NS; 1.4 µM in the test with CCRF-CEM; 11 µM in the test on DU-145. In addition, the EC50 with MT4 was determined as 0.6 µM; in the test with HepG2, 19 µM; with CCRF-SB it was 1.6 µM; in test [2], 23 µM; in the test with MCF7, 32 µM.

In the test on MT4, `Cn1cc(/C=C(\C#N)S(=O)(=O)c2ccccc2)c2ccccc21` registered an EC50 of more than 100 µM.

With `CCOC(=O)/C(=C/c1c(-c2ccccc2)[nH]c2ccccc12)C(=O)c1ccccc1`, the EC50 in the test with MRC5 was more than 100 µM; in [1], more than 100 µM; in the test with SK-MEL-28, more than 100 µM; in the test on WIL2-NS, 12 µM; in the test on CCRF-CEM, 8 µM; in the test on DU-145, 68 µM. For the same molecule, the EC50 is 7 µM with MT4; 31 µM in the test with HepG2; 9.6 µM in the test on CCRF-SB; more than 100 µM in [2]; 43 µM in the test with MCF7.

On to `Cc1ccc(S(=O)(=O)/C(C#N)=C/c2c(-c3ccccc3)[nH]c3ccccc23)cc1`, for which the EC50 in the test on MT4 amounted to 0.4 µM.

In the test on MT4, `CC(C)OP(=O)(OC(C)C)/C(C#N)=C/c1c(-c2ccccc2)[nH]c2ccccc12` gave an EC50 of 11 µM.

As for `Cc1[nH]c2ccccc2c1C=C(C#N)C#N`, a half-maximal effect in the test with MT4 (EC50) was put at 56 µM.

With `N#C/C(=C\c1c(-c2ccccc2)[nH]c2ccccc12)C(=O)N1CCCCC1`, the EC50 in the test with MT4 worked out at 9.6 µM.

In the test on MT4, `CC(=O)/C(=C\c1c(-c2ccccc2)[nH]c2ccccc12)S(=O)(=O)c1ccc(Cl)cc1` yielded an EC50 of more than 100 µM.

As to `N#C/C(=C\c1c(-c2ccccc2)[nH]c2ccccc12)C(=O)c1ccc(Cl)cc1`, the EC50 in the test on MRC5 amounted to 14 µM; in [1], 7.4 µM; in the test with SK-MEL-28, 15 µM; with WIL2-NS, 4.5 µM; with CCRF-CEM, 1.1 µM; in the test with DU-145, 11 µM. Moreover, the EC50 in the test on MT4 amounted to 0.4 µM; in the test on HepG2, 37 µM; in the test with CCRF-SB, 0.6 µM; in test [2], 19 µM; in the test on MCF7 it was 28 µM.

For `CCOC(=O)/C(C#N)=C/c1c(-c2ccccc2)[nH]c2ccccc12`, in the test on MT4, a half-maximal response (EC50) required 1.7 µM.

For the molecule `CCOC(=O)/C(=C/c1c(-c2ccccc2)[nH]c2ccccc12)C(=O)c1ccc([N+](=O)[O-])cc1`, the EC50 with MRC5 was more than 100 µM; in [1] it was more than 100 µM; in the test with SK-MEL-28 it was more than 100 µM; in the test with WIL2-NS, 2.4 µM; in the test on CCRF-CEM it was 1.8 µM; in the test with DU-145, 11 µM. The EC50 in the test on MT4 was found to be 1.5 µM; in the test on HepG2, 28 µM; in the test with CCRF-SB, 2.2 µM; in test [2], 19 µM; in the test on MCF7, 40 µM.

For the molecule `Cc1[nH]c2ccccc2c1/C=C(\C#N)S(C)(=O)=O`, in the test on MT4, the EC50 was more than 100 µM.

With `N#CC(C#N)=Cc1c[nH]c2ccccc12`, in the test with MT4, the response was half-maximal at 36 µM (EC50).

Turning to `COc1cccc2c1C(=O)c1c(O)c3c(c(O)c1C2=O)C[C@@](O)(C(=O)CO)C[C@@H]3O[C@H]1C[C@H](N)[C@H](O)[C@H](C)O1` [DOXORUBICIN], the EC50 with MRC5 is 0.3 µM; in test [1] it was 0.9 µM; in the test on SK-MEL-28, 0.7 µM; with WIL2-NS, 0.04 µM; in the test with CCRF-CEM, 0.02 µM; with DU-145, 0.2 µM. The EC50 with MT4 was determined as 0.03 µM; with HepG2 it was 0.3 µM; in the test with CCRF-SB, 0.01 µM; in test [2], 0.1 µM; in the test on MCF7 it was 0.3 µM.

With `COC(=O)/C(=C\c1c[nH]c2ccccc12)S(=O)(=O)c1ccccc1`, the EC50 in the test on MT4 is more than 100 µM.

In the test on MT4, `Cn1cc(/C=C(\C#N)S(C)(=O)=O)c2ccccc21` had an EC50 of more than 100 µM.

Regarding `CC(C)(C)C(=O)/C(C#N)=C/c1c(-c2ccccc2)[nH]c2ccccc12`, the EC50 in the test with MT4 is 0.5 µM.

`CC(=O)/C(=C/c1c(-c2ccccc2)[nH]c2ccccc12)C(=O)c1ccccc1`: the EC50 is more than 100 µM in the test with MRC5; more than 100 µM in test [1]; more than 100 µM in the test with SK-MEL-28; 12 µM in the test on WIL2-NS; 8.1 µM in the test on CCRF-CEM; more than 100 µM in the test with DU-145. For the same molecule, the EC50 in the test on MT4 is 2 µM; in the test with HepG2, 79 µM; in the test on CCRF-SB, 11 µM; in test [2] it was more than 100 µM; in the test on MCF7, more than 100 µM.

In the test on MT4, `CCOP(=O)(OCC)/C(C#N)=C/c1c[nH]c2ccccc12` came in with an EC50 of 80 µM.

In the test with MT4, `CCOC(=O)/C(=C/c1c(-c2ccccc2)[nH]c2ccccc12)C(=O)c1ccc(Cl)cc1` yielded an EC50 of 9 µM.

`CCOC(=O)/C(=C/c1c[nH]c2ccccc12)C(=O)c1ccc([N+](=O)[O-])cc1` returned an EC50 in the test on MT4 of 100 µM.

In the test on MT4, `N#C/C(=C\c1c(-c2ccccc2)[nH]c2ccccc12)C(=O)Nc1ccc(Cl)cc1` showed an EC50 of 1.7 µM.

Take `O=C(/C(=C\c1c(-c2ccccc2)[nH]c2ccccc12)C(=O)C(F)(F)F)c1ccco1`: the EC50 in the test with MRC5 was 12 µM; in test [1] it was 8.1 µM; in the test on SK-MEL-28 it was 33 µM; in the test on WIL2-NS, 2.3 µM; in the test with CCRF-CEM, 1.9 µM; with DU-145, 9.2 µM. Besides, the EC50 was found to be 0.8 µM with MT4; 16 µM in the test with HepG2; 1.8 µM in the test on CCRF-SB; 27 µM in test [2]; 10 µM with MCF7.

In the case of `CC(=O)C(=Cc1c(-c2ccccc2)[nH]c2ccccc12)C(C)=O`, in the test on MT4, the midpoint of the response, the EC50, lay at 1.5 µM.

The molecule `N#C/C(=C\c1c(-c2ccccc2)[nH]c2ccccc12)C(N)=O` showed an EC50 in the test on MT4 of 6 µM.

As for `O=C(C(=Cc1c(-c2ccccc2)[nH]c2ccccc12)C(=O)c1ccccc1)c1ccccc1`, the EC50 with MRC5 is more than 100 µM; in test [1] it was more than 100 µM; in the test on SK-MEL-28, more than 100 µM; with WIL2-NS, 72 µM; in the test with CCRF-CEM, 12 µM; in the test on DU-145, more than 100 µM. Moreover, the EC50 was 8.9 µM with MT4; more than 100 µM with HepG2; 12 µM in the test on CCRF-SB; more than 100 µM in test [2]; more than 100 µM with MCF7.

With `CCOC(=O)/C(=C/c1c[nH]c2ccccc12)C(=O)c1ccccc1`, in the test on MT4, the EC50 is more than 100 µM.

In the case of `COCCOC(=O)/C(C#N)=C/c1c(-c2ccccc2)[nH]c2ccccc12`, the EC50 was more than 100 µM in the test on MRC5; 76 µM in test [1]; 9.3 µM with SK-MEL-28; 2.2 µM in the test with WIL2-NS; 1.6 µM with CCRF-CEM; 4.2 µM with DU-145. For the same molecule, the EC50 turned out to be 1.2 µM in the test on MT4; 85 µM in the test with HepG2; 2.2 µM with CCRF-SB; 5 µM in test [2]; 12 µM in the test with MCF7.

In the test with MT4, `Cc1[nH]c2ccccc2c1/C=C(\C#N)S(=O)(=O)c1ccccc1` showed an EC50 of more than 100 µM.

Turning to `N#C/C(=C\c1c[nH]c2ccccc12)S(=O)(=O)c1ccccc1`, the EC50 in the test with MT4 was more than 100 µM.

As a reminder, the EC50 is the concentration giving half of the maximal effect. Read a low EC50 as greater potency.
